Rows were chosen to be rich in hits. Some 2.3% of all compounds tested hit in one or more screens of this group.
SKKanGAS inh: inhibitors of SKKanGAS S. pyogenes growth in kanamycin (SK-promoter or general growth effect); actives 1.3% (n = 300,000); inhibition, % at 7.5 µM; BacTiter-Glo, 6 h;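 active = mean replicate score, as percent of positive control median, at least 50; inconclusive = mean below 50 but one replicate at or above 50; inactive = mean and every replicate below 50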;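 note: strain carries kanamycin resistance gene driven by streptokinase promoter and grows in 40 µg/ml kanamycin; loss of luminescence reflects streptokinase promoter inhibition or plain growth inhibition; 0% = median of DMSO wells and 100% = positive control at its reference dose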
ARFGAP1 inh: inhibitors of rat ARFGAP1; Arfgap1-stimulated ARF1 GTP hydrolysis, GDP FP detection; inhibition, % at 16.5 µM; actives 0.26% (n = 360,000); AID 651572;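 active = inhibition above a per-plate limit, mean inhibition of low control wells plus 3 SD, cut at about 25% in these data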;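 note: 0% = DMSO wells with enzyme and 100% = wells lacking Arfgap1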
Target sequence (Q62848 1-136 limits assumed): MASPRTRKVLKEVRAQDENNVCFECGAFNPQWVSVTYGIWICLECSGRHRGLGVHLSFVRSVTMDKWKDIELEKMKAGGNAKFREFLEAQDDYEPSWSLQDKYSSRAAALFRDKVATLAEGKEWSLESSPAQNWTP
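system = rat Arfgap1 catalytic domain, aa 1-136 | technique = FP, GDP Alexa 633 tracer displaced from anti-GDP antibody, 620/688 nm | compound = one concentration, 16.5 µM, DMSO 1.26% | medium = HEPES-based buffer, pH 7.5 | timing = compound-enzyme preincubation 20 min, reaction 120 min, detection 60 min, 25 °C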
HGIII-sPLA2 inh: Inhibits HGIII-sPLA2 liposome hydrolysis, primary screen; Q9NZ20; QFRET BODIPY PC-A2 liposome hydrolysis, fluorescence; inhibition, % at 12.2 µM; actives 0.56% (n = 370,000);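 active = inhibition above mean plus 3 SD of compounds lying within the high and low control bounds, cut at about 19% in these data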;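 note: 0% = median of test compound wells and 100% = no enzyme DMSO wells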
Target sequence (Q9NZ20 whole entry, looked up): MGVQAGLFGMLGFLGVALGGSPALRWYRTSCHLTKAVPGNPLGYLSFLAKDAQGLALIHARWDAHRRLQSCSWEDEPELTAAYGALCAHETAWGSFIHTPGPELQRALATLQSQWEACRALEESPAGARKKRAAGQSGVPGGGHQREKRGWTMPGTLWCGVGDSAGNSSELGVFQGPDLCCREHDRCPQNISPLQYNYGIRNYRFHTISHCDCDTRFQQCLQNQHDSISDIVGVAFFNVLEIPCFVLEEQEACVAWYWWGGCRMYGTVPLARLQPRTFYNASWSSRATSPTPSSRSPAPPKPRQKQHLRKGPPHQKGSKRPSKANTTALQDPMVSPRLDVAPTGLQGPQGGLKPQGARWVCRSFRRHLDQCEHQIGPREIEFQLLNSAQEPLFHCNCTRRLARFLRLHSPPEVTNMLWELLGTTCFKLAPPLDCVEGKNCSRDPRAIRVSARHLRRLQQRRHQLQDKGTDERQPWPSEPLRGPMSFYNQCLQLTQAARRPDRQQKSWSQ
Calb FLC: C. albicans growth modulation with fluconazole; C. albicans CaCi-2 (fluconazole-resistant clinical isolate) + fluconazole, Alamar Blue growth, 48 h; growth inhibition, % (concentration not given with the values); actives 0.57% (n = 300,000); AID 1979;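 active = growth inhibition above about 58% in most replicates, limit read from the data, passing the limit was not always enough; inconclusive = exactly half the replicates above a set limit; inactive = most replicates below a set limit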;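 note: all wells also contain fluconazole at 8 µg/ml as a sub-toxic cotreatment; 0% = median of DMSO wells and 100% = median of geldanamycin control wells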
ASAP1 GAP inh: blocks human ASAP1-stimulated Arf1 GTP hydrolysis; Q9ULH1; GDP FP detection; inhibition, % at 16.5 µM; actives 0.19% (n = 360,000); AID 624377; in the data active = inhibition above about 25%;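 note: 0% = vehicle with enzyme and substrate and 100% = no enzyme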
The depositor's hits bear a star; ? = inconclusive; / = no result shown.

SMILES	SKKanGAS inh	ARFGAP1 inh	HGIII-sPLA2 inh	Calb FLC	ASAP1 GAP inh
O=C(COC(=O)CNC(=O)c1ccc(Cl)cc1Cl)NC(=O)NC1CCCCC1	-8	-8	4	-6	8
O=C(NC(NC(=S)Nc1ccccc1Cl)C(Cl)(Cl)Cl)c1cccc(Cl)c1 (centres undefined)	97*	-1	11	-26	6
Cc1ccc(C2Oc3ccccc3C3=C2C(c2cccs2)n2ncnc2N3)cc1 (centres undefined)	100*	1	-1	-6	7
O=C(O)C1(Nc2ccc(Cl)cc2)CCCC1	/	-5	-3	/	15
O=[N+]([O-])c1cc(Br)cc(C=Nc2ccc3c(c2)OCO3)c1O	54*	-11	-9	20	-9
CNc1nc(NCC2CCCCC2)c2sccc2n1	/	9	-8	/	-1
O=C1C=C(N2CCCCC2)c2ccccc2C1=O	82*	-10	-5	-18	-6
O=C1C=CC(=O)N1c1ccc(OC(F)F)cc1	/	9	20*	/	-2
Oc1ccc(/C=N/Nc2ccc3ccccc3c2)c(O)c1	52*	12	-2	-22	13
Cc1csc(NC(=O)C2CCN(S(=O)(=O)c3cccs3)CC2)n1	-3	6	-5	-10	3
CC(C)C[C@H](NC(=O)c1[nH]cnc1C(=O)N[C@@H](Cc1ccccc1)C(=O)OC(C)(C)C)C(=O)OCc1ccccc1	25	-2	-14	-7	9
CC(C)CCN1C(=O)c2ccc(C(=O)Nc3ccc(Br)cc3C(=O)O)cc2C1=O	?	-5	-12	82*	-16
CCC[C@H]1[C@@H](N)CC[C@@]23CCCN2C(=O)CCC[C@@H]13	/	/	7	/	/
CCc1ccc(N2CC(C(=O)N/N=C/c3cc([N+](=O)[O-])ccc3O)CC2=O)cc1 (centres undefined)	-4	4	-5	106*	-3
CC1CCN(C(=O)c2ccc3c(c2NCCO)C(=O)c2ccccc2C3=O)CC1	12	14	6	11	-1
COC(=O)[C@]12C[C@H](CC(=O)NCc3ccc(C)o3)C(=O)N(Cc3ccccc3)C1=C[C@H](C1CCCC1)O[C@@H]2C	/	2	-14	/	11
CN(/N=C/c1cc(Br)cc(Br)c1O)c1cccc(C(F)(F)F)n1	70*	13	1	-10	8
CN(C)CCCNC(=O)c1ccc(-c2nc(-c3ccc(Cl)cc3)cs2)cc1	10	-9	-23	100*	-6
O=C(COc1ccccc1)Nc1nnc(-c2ccccc2)o1	4	1	1	-7	-7
Cc1cc(-c2nnc(SCC(=O)Nc3cccc4ccccc34)n2N)n[nH]1	/	/	17	/	/
Cc1cccc(Cc2nnc(CCC(=O)N3CCCCC3c3nccs3)o2)c1 (centres undefined)	-12	-10	7	100*	-6
Oc1ccc(Br)cc1-c1cc(-c2ccc(Cl)cc2)n[nH]1	27	-6	-16	1	4
C#CCn1cc(/C=N/NC(=O)COc2cccc3cccnc23)c2ccccc21	4	7	2	-9	20
N/C(=N\C(=O)OCc1ccccc1)N(CC#CC1=CCCCC1)CC1CC1	/	/	-12	/	/
O=C(NC(=S)Nc1ccccc1O)c1ccc(-c2ccc(Cl)cc2)o1	53*	-10	10	4	0
SMILES	SKKanGAS inh	ARFGAP1 inh	HGIII-sPLA2 inh	Calb FLC	ASAP1 GAP inh
COc1ccccc1NS(=O)(=O)c1cccc(NC(=O)Nc2ccc(Cl)cc2)c1	55*	6	-47	-1	22
Clc1ccc(-c2c[n+](Cc3ccc(Br)cc3)c3n2CCCCC3)cc1	7	-12	-5	106*	10
CCOc1cc2c(C#N)c(N3CCCC3)nc(N)c2c(N)n1	9	1	0	10	10
COc1ccc(OCCNC(=O)c2ccc3nc(C)c(N(C)C(=O)CCc4ccccc4)n3c2)cc1	/	20	7	/	13
COc1ccccc1-c1cc(=O)c2c(O)ccc([N+](=O)[O-])c2o1	70*	6	5	-3	1
COC(=O)c1ccc2c(c1O)C(=O)c1ccccc1C2=O	70*	-9	2	1	11
COc1ccc(NC(=O)/C(C#N)=C\c2ccc(N3CCOCC3)o2)cc1	-6	-4	-61	103*	0
COC(=O)N1C[C@H](O)[C@H](O)C[C@@H]1c1ccccc1Br	/	10	2	/	5
COC(=O)[C@]12C[C@H](CC(=O)NCc3cccc4ccccc34)C(=O)N(Cc3ccc4c(c3)OCO4)C1=C[C@H](C(C)(C)C)O[C@@H]2C	/	0	-13	/	-3
COc1ccc(Cn2ccc3ccc(-c4ccc5ccn(C(=O)c6ccccc6)c5c4)cc32)cc1	/	/	-3	/	/
C/C(=C/CCC(C)[C@H]1CC[C@@]2(C)C3=C(CC[C@]12C)[C@@]1(C)CCC(=O)C(C)(C)[C@@H]1CC3)C(=O)O (some centres undefined)	105*	-16	7	-7	-30
Cc1ccc2sc(NNC(=O)c3cc(-c4cccs4)nc4ccccc34)nc2c1C	90*	3	9	-7	-6
Cc1ccc(-c2cc(N)nc(-c3ccccc3)c2)cc1	0	6	-6	20	6
Cc1ccc(C(=O)NC(=S)N2CC(C)OC(C)C2)cc1[N+](=O)[O-] (centres undefined)	/	/	/	10	/
CC1Cc2ccccc2N1C(=S)NC(=O)c1cccc(Br)c1 (centres undefined)	93*	1	11	26	-25
CC(C)C[C@H]1CN=C(Nc2ccccc2)N1CCCC1CCCC1	1	3	-3	-21	-12
Oc1cccc(NC(=S)N=Nc2c(O)[nH]c3ccc(Br)cc23)c1	89*	19	7	0	14
CCN(CC)S(=O)(=O)c1ccc(N2CCOCC2)c(NC(=O)COc2ccccc2C#N)c1	-14	9	-5	2	37*
O=C1/C(=C\c2ccc(O)cc2)SC(=S)N1Cc1ccccc1	8	24	-35	20	5
Fc1ccc(Nc2nc(N/N=C/c3ccco3)nc(N3CCCCC3)n2)cc1	68*	8	-2	53	-10
COc1ccc(/C=C/c2ccc3c(Br)ccc(O)c3n2)cc1	85*	9	12	0	5
Nc1ccc2c(c1)C(=O)C(=O)c1ccccc1-2	86*	-16	9	-3	-17
O=C(COC(=O)c1ccc(O)cc1O)c1ccc2c(c1)OCO2	52*	5	-1	8	5
CC1CCCN(S(=O)(=O)c2ccc(C(=O)Nc3nnc(-c4ccccc4Cl)o3)cc2)C1 (centres undefined)	97*	4	0	-6	0
O=C(NCc1ccccc1)[C@@H]1CCCN1C(=O)[C@H]1CCCN1C(=O)c1cccc2ccccc12	/	-8	2	/	-12
SMILES	SKKanGAS inh	ARFGAP1 inh	HGIII-sPLA2 inh	Calb FLC	ASAP1 GAP inh
Cc1ccccc1NC(=O)OCCN1CCCC12CCC(c1ccccc1)CC2 (centres undefined)	/	/	-8	/	/
O=C(NCc1ccc(F)cc1)C(=O)Nc1nc(C23CC4CC(CC(C4)C2)C3)cs1	109*	-3	5	3	-4
Cc1ccc(-c2cc(-c3nnc(SCc4cccc5ccccc45)n3N)[nH]n2)cc1	/	/	0	/	/
CCCCNC(=O)C1CCCN1C(=O)Nc1ccc2c(c1)OCO2 (centres undefined)	/	/	0	/	/
CCOC(=O)c1cnc2ccc(C)cc2c1Nc1ccc(N2CCOCC2)cc1	-4	3	-4	96*	-7
Oc1ccccc1/C=N/NC(=S)NC1CC2CC1C1C=CCC21 (centres undefined)	93*	6	19	2	-8

Source: PubChem (several laboratories)
